SUMO1 PPI mod = alters human SUMO1 binding to SIM partners; P63165; SUMO1 binding to a labelled peptide, TR-FRET, 1 h; inhibition, % at 20 µM; actives 0.33% (n = 360,000); AID 602429; in the data active means inhibition above about 37%
Target sequence (P63165 whole entry, looked up): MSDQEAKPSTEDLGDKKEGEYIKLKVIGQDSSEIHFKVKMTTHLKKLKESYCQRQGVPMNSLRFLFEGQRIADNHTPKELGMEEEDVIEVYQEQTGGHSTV
SKN-1 block = inhibitors of C. elegans SKN-1; AID 624304; inhibition, % at 21.8 µM; actives 0.49% (n = 360,000); C. elegans VP596 Pgst-4::GFP/RFP ratio, acrylamide-induced, 24 h;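 active means interference check ratio from 0.5 to 1.5 plus GFP to RFP signal ratio inhibition reaching or exceeding a fixed threshold, cut at about 30% in these data, passing the limit was not always enough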
Rpn11 block = blocks the human proteasome subunit Rpn11; inhibition, % at 20 µM; actives 0.59% (n = 360,000); human 26S proteasome, Ub4-pepOG fluorescence polarization; 20S core pre-blocked with epoxomicin; AID 588493; O00487;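 active means inhibition at 20 µM, scaled to each plate's controls, above about 33%, limit read from the data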
Target sequence (O00487 whole entry, looked up): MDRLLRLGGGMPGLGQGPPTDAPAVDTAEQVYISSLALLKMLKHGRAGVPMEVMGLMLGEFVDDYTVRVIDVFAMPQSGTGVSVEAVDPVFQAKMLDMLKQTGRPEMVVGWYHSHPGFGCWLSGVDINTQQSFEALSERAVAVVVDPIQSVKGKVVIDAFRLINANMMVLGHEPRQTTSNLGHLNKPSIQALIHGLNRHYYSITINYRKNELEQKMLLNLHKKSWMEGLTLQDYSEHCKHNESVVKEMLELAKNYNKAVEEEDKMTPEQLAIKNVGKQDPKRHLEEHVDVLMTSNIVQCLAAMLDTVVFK
DNMT1 block = DNMT1 (human) enzyme inhibition; actives 0.83% (n = 360,000); P26358; inhibition (reported as % activation of signal), % at 10 µM; DNMT1 molecular beacon, Hinp1I cleavage, fluorescence; in the data active means inhibition above about 50%
CSN inh = blocks human CSN-mediated cullin deneddylation; Q92905; actives 0.38% (n = 360,000); Purified CSN, SCF-Nedd8-OG deneddylation, fluorescence polarization; inhibition, % at 12.5 µM;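 active means pattern-corrected inhibition above about 35%, with an unprinted fluorescence ratio check between 0.5 and 1.5, limit read from the data, passing the limit was not always enough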
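Test system: Human Csn5 produced in HEK293T cells | Compound: 12.5 µM single point | Times: 90 min, room temperature | Signal: Fluorescence polarization readout | Read-out basis: % inhibition of substrate cleavage by Csn5 | Controls: no-enzyme wells high, enzyme-with-substrate wells low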
MT1-MMP act inh = blocks activation of human MT1-MMP; P50281; HT1080 RFP-PRO-GFP cells, GFP/RFP ratio fluorescence, overnight; percent of plate control window, DMSO zero; GFP/RFP ratio change, % at 20 µM; actives 0.061% (n = 360,000); AID 651647;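 active means GFP/RFP ratio change of at least 30% with cell ATP level not reduced by more than half and red fluorescence within 50% of control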
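Assay system: RFP-PRO-GFP reporter HT1080 cells; read-out basis: GFP/RFP fluorescence ratio; benchmarks: DMSO wells and RFP-L50D-GFP cells; doses: 20 µM single dose, 1% DMSO; schedule: overnight cell settling, then overnight compound exposure, 37 °C, 5% CO2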
DNMT1 interf DR = beacon fluorescence artifact, dose response counter-screen | shares compounds with DNMT1 block | molecular beacon fluorescence, spectral interference counter-screen | IC50, µM | 200 tested, under 10 active | AID 602382; call rule not given here
DNMT1 inh conf = DNMT1 inhibition confirmation, single concentration; shares compounds with DNMT1 block; DNMT1 molecular beacon HinP1I cleavage, fluorescence; inhibition, % at 10 µM; actives 8% (n = 2,300);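 active means average inhibition of at least 30% in the single-concentration confirmation test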
DNMT1 interf = shows spectral interference in the DNMT1 beacon assay; shares compounds with DNMT1 block; DNMT1 molecular beacon spectral interference counterscreen, fluorescence 485/520; activation (fluorescence interference), % at 10 µM; actives 1% (n = 2,300);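 active means activation of at least 30% at 10 µM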;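 further: DNMT1 catalytic domain with a HinP1I cleavage step and a FAM/dabcyl DNA beacon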
Of the large screens only hits and unclear results are named; the others gave an inactive call (follow-up assays come after a bar, where shown). Sampled rows, rich in hits. Any-hit rate of the full collection: about 2.3%.

CC(=O)c1c(C)[nH]c(C(=O)CSc2ncnc3sc(-c4ccccc4)cc23)c1C	DNMT1 block 53.0 | DNMT1 inh conf inactive | DNMT1 interf inactive
CC1(C(=O)N2Cc3ccccc3C2)CCN1C(=O)Cc1ccccc1 (stereo not drawn)	none
CCN(C)C1CN(Cc2cn(Cc3ccc(F)cc3)nn2)S(=O)(=O)C1 (stereo not drawn)	none (no result: Rpn11 block, DNMT1 block)
COc1cc2cc(Oc3ccc4ccc(=O)oc4c3)c(=O)oc2cc1O[C@@H]1O[C@H](CO)[C@@H](O)[C@H](O)[C@H]1O	DNMT1 block 104.7, CSN inh 38.0 | DNMT1 interf DR inactive | DNMT1 inh conf 60.9 | DNMT1 interf inactive
COc1ccccc1N1CCN(/N=C/c2ccc(Cl)c([N+](=O)[O-])c2)CC1	DNMT1 block 99 | DNMT1 interf DR inactive | DNMT1 inh conf 35 | DNMT1 interf inactive
CC(=O)c1ccc(OC2(C)CCN(Cc3cc4ccccc4[nH]3)C2)cc1 (stereo not drawn)	DNMT1 block 91 | DNMT1 inh conf inactive | DNMT1 interf inactive
CCCNC(=O)Cn1c(=O)/c(=C\c2ccc(-c3cccc([N+](=O)[O-])c3)o2)s/c1=C\C(=O)C(C)(C)C	none
CN1CCN(c2ccc(CNC(=O)C3(C)Cc4c(-c5ccc6c(c5)OCO6)ccnc4O3)cc2)CC1 (stereo not drawn)	none
CC(C)n1nnnc1C1c2ccccc2C(=O)N1CCOc1ccccc1 (stereo not drawn)	none (no result: Rpn11 block, DNMT1 block)
COc1ccc(NC(=S)NC(=O)/C=C/c2ccco2)cc1	none
COc1ccc(NC(=O)Nc2nnc([C@@H]3C[C@H](O)[C@@H](CO)O3)s2)cc1	none
N#Cc1ccccc1S(=O)(=O)N1CCN(C(=O)C2COc3ccccc3O2)CC1 (stereo not drawn)	DNMT1 block 67 | DNMT1 inh conf inactive | DNMT1 interf inactive
Cc1ccccc1Cn1c(=N)n(CC(O)c2ccco2)c2ccccc21 (stereo not drawn)	none
CC(C)c1onc(C(=O)NC(C)c2ccccc2)c1[N+](=O)[O-] (stereo not drawn)	DNMT1 block 92 | DNMT1 inh conf inactive | DNMT1 interf inactive
O=C(N/N=C/c1ccco1)C1CC1c1ccccc1 (stereo not drawn)	DNMT1 block 92.1 | DNMT1 inh conf inactive | DNMT1 interf inactive
CCCc1nc2ccc(C)cn2c1Cc1ccc(OC)cc1C	none
Cc1cc(-c2n[nH]c(=S)n2/N=C/c2ccc(Cl)c([N+](=O)[O-])c2)n[nH]1	none
CCOC(=O)c1c2ccc(OCC(=O)N/N=C/c3ccc(C)cc3)cc2n2ccccc12	DNMT1 block 72.2 | DNMT1 inh conf inactive | DNMT1 interf inactive
C#CCOCCOCCOCCNc1nc(N2CCN(C(=O)C([C@@H](C)O)n3cc([C@@H](N)CCCCN)nn3)CC2)nc(N2CCN(C(=O)[C@H](CCC(=O)O)n3cc([C@@H](N)[C@H](C)CC)nn3)CC2)n1 (stereo partly drawn)	none
COc1ccc(C(=O)CSc2nnc(-c3ccco3)n2C)cc1	none
CC(=O)Nc1cc(-c2ccccc2N(C)C)cn2c(-c3ccc(S(C)(=O)=O)cc3)cnc12	DNMT1 block 189 | DNMT1 inh conf inactive | DNMT1 interf inactive
Cc1ccc(OCc2ccoc2C(=O)O)cc1C	DNMT1 block 54 | DNMT1 inh conf inactive | DNMT1 interf inactive
O=C(Nc1cccc(Cl)c1)Nc1nnc(-c2ccncc2)s1	none
Cc1cccc(NC(=O)CN2C(=O)S/C(=C\c3cccn3-c3cccc(C(=O)O)c3)C2=O)c1	none
COc1ccc(S(=O)(=O)N2CCCC(c3cc(C(=O)NCc4cccnc4)no3)C2)cc1 (stereo not drawn)	none
Cc1ccc(NC(=O)CN2C(=O)S/C(=C\c3cccn3-c3cccc(C(=O)O)c3)C2=O)c(C)c1	DNMT1 block 85 | DNMT1 interf DR inactive | DNMT1 inh conf 69 | DNMT1 interf inactive
CC(C)NC(=O)C1(C)CSCC(=O)N1Cc1cccc(F)c1 (stereo not drawn)	none (no result: Rpn11 block, DNMT1 block)
COC(=O)c1csc(-c2ccc(CO)o2)n1	none
O=C(N/N=C/C(Br)=C/c1ccccc1)c1ccc([N+](=O)[O-])cc1	DNMT1 block 57.1 | DNMT1 inh conf inactive | DNMT1 interf inactive
O=C(Nc1cccnc1)C1Cc2c(-c3ccc4c(c3)OCO4)ccnc2O1 (stereo not drawn)	none
Cc1cccc(NC(=O)c2nc[nH]c2C(=O)NCCCNC(=O)c2[nH]cnc2C(=O)Nc2cccc(C)c2)c1	DNMT1 block 73.1 | DNMT1 inh conf inactive | DNMT1 interf inactive
O=C(/C=C/c1ccco1)NCC1OCCc2ccccc21 (stereo not drawn)	DNMT1 block 56.2 | DNMT1 inh conf inactive | DNMT1 interf inactive
COc1cc(Cl)ccc1OC1(C)CCN(Cc2cccn2-c2nccs2)C1 (stereo not drawn)	none
C=CCn1c(COc2ccc(F)cc2)nnc1SCC(=O)NC(=O)NCc1ccco1	DNMT1 block 74 | DNMT1 inh conf inactive | DNMT1 interf inactive
CC(C)C[C@@H](CN1CCC[C@H]1CN1C(=O)C(=O)NC[C@@H]1Cc1ccccc1)N1C[C@H](Cc2ccc(O)cc2)N(CC2CCCCCC2)C(=O)C1=O	none (no result: Rpn11 block, DNMT1 block)
O=C(N/N=C/c1ccoc1)c1cc(O)cc(O)c1	SUMO1 PPI mod 43, DNMT1 block 93 | DNMT1 interf DR inactive | DNMT1 inh conf inactive | DNMT1 interf inactive
CCOC(=O)c1c(NC(C)=O)sc2c(OCC(O)CN(CC)CC)c(Br)ccc12 (stereo not drawn)	DNMT1 block 75.7 | DNMT1 inh conf inactive | DNMT1 interf inactive
COc1ccc(-c2c(C#Cc3ccc(N(C)C)cc3)c3ccccc3n2C)cc1	DNMT1 block 57 | DNMT1 inh conf inactive | DNMT1 interf inactive
CCCCN1C(=S)NC[C@@H]1Cc1cccc2ccccc12	none
CC1=C(C(=O)N2CCCCCC2)CC(CC(=O)NCCCN(C)C)C(=O)N1CCCN1CCCC1=O (stereo not drawn)	none (no result: Rpn11 block, DNMT1 block)
CCCNC(=O)c1ccc2c(=O)n3c(-c4ccc(C)cc4)csc3nc2c1	DNMT1 block 53.4 | DNMT1 inh conf inactive | DNMT1 interf inactive
Cc1ccc(F)c(C(=O)N2CCCC(C)(C(=O)NS(=O)(=O)C3CC3)C2)c1F (stereo not drawn)	none
COc1ccc(C(=O)CSc2nnc(-c3ccco3)c(-c3ccco3)n2)cc1	DNMT1 block 76 | DNMT1 inh conf inactive | DNMT1 interf inactive
Cc1cc2nc(-c3ccc(SCC(=O)Nc4ccc(S(=O)(=O)N5CCCC5)cc4)nc3)[nH]c2cc1C	DNMT1 block 66 (not shown: Rpn11 block) | DNMT1 inh conf inactive | DNMT1 interf inactive
Cc1ccc(C(=O)OCC(=O)c2ccc(CC(=O)N3CCOCC3)s2)c(C)c1	DNMT1 block 54.6 | DNMT1 inh conf inactive | DNMT1 interf inactive
C=CC(=O)NCC1OCCc2ccccc21 (stereo not drawn)	none
[O-][n+]1cc(Cl)cc(Cl)c1	none

Assay outcomes: PubChem, Sanford-Burnham Center for Chemical Genomics
